Results on three compounds are retold here after PMC3229844 (Chemmedchem, 2011).

In data set [1] the target is T1, CXCR4 (Homo sapiens, UniProt P61073). The settings on record: value taken from the literature; cited from earlier work.
Data set [2] has as its target T1, CXCR4. Format: binding. The settings on record: Table 1; mean±SD of three experiments except values greater than 100 nM.
A short description of data set [3]: Biodistribution of [68Ga]2 c in OH1 tumor-bearing nude mice. Format: in vivo. The settings on record: nude, mouse, tumor / muscle, total radioactivity, Tumor/Muscle ratio, Blockade, 1 h p.i. (n=4), in the presence of 50 μg cyclo-(D-Tyr 1-Arg 2-Arg 3-Nal 4-Gly 5), OH1 mice. Summed up: (§1)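 Tracer: 68Ga-labeled test compound, given alone or co-injected with 50 μg competitor, in nude mice bearing OH-1 human small-cell lung cancer xenografts. Animals were sampled at 60 and 120 min post-injection. Organ and tumour activity was expressed as %ID g−1, and tumour/muscle ratios were derived.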

Data set [4] concerns OH-1 human small-cell lung cancer xenografts. The description is as above. Format: in vivo. Summed up:
as §1

Data set [5] shares this test system. In words: PET imaging of CXCR4 expression in tumor-bearing nude mice. The data set is classed as in vivo.
The mark [6] stands for this setting: 1 h p.i. (n=4), in the presence of 50 μg cyclo-(D-Tyr 1-Arg 2-Arg 3-Nal 4-Gly 5), OH1 mice.

Like-named read-outs stand apart in the source and are kept apart here. Square brackets hold non-standard residues; d marks the D form. Side chains are listed from the residue outwards. Peptide text beside a SMILES is read from it. * marks the point of attachment. DOTA = O=C(O)CN1CCN(CC(=O)O)CCN(CC(=O)*)CCN(CC(=O)O)CC1; 2Nal = N[C@@H](Cc1ccc2ccccc2c1)C(=O)O; dNMeOrn = CN[C@H](CCCN)C(=O)O; 4Amb = NCc1ccc(C(=O)O)cc1

T1 sequence (P61073 whole entry): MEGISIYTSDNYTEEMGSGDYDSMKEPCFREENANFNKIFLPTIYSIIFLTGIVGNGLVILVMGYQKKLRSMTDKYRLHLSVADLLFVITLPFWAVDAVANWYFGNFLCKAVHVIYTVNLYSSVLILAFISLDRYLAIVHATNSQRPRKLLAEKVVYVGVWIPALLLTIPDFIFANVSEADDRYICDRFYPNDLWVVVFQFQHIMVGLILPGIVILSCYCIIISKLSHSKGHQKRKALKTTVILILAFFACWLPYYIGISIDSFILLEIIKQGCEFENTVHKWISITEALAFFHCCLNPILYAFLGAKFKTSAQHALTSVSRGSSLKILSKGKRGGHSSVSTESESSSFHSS

With “cyclo-(-D-Tyr 1-Arg 2-Arg 3-Nal 4-Gly 5) [1 a]”, the IC50 (commonly the concentration that inhibits the measured activity by half) in data set [1] was 4.3 ± 1.2 nM.
Compound `CN1C(=O)[C@@H](Cc2ccc(O)cc2)NC(=O)CNC(=O)[C@H](Cc2ccc3ccccc3c2)NC(=O)[C@H](CCCNC(=N)N)NC(=O)[C@H]1CCCNC(=O)c1ccc(CNC(=O)CN2CCN(CC(=O)O)CCN(CC(=O)O)CCN(CC(=O)O)CC2)cc1` [2 b] (cyclo([dY][dNMeOrn]([4Amb-DOTA])R[2Nal]G)) displayed an IC50 in data set [2] of 44 ± 4 nM.
With `CN1C(=O)[C@@H](Cc2ccc(O)cc2)NC(=O)CNC(=O)[C@H](Cc2ccc3ccccc3c2)NC(=O)[C@H](CCCNC(=N)N)NC(=O)[C@H]1CCCNC(=O)c1ccc(CNC(=O)CN2CCN(CC(=O)O)CCN(CC(=O)O)CCN(CC(=O)O)CC2)cc1` [[^68Ga]2 c, metal not drawn] (cyclo([dY][dNMeOrn]([4Amb-DOTA])R[2Nal]G)), in data set [3], the tissue to tissue ratio at 1 h came out at 3.45 ± 1.45. Besides, in data set [4] (setting [6]), the “Blockade, Adrenal glands” value is listed as 0.87±0.32 %ID g^−1; the “Blockade, Blood” value was 2.50±0.64 %ID g^−1; the “Blockade, Heart” value turned out to be 1.38±0.52 %ID g^−1; the “Blockade, Intestine” value is reported as 1.00±0.32 %ID g^−1. Further, in data set [4] (setting [6]), the “Blockade, Kidney” value is given as 7.19±1.83 %ID g^−1; the “Blockade, Liver” value was 2.27±0.59 %ID g^−1; the “Blockade, Lung” value was 3.25±1.06 %ID g^−1; the “Blockade, Muscle” value turned out to be 0.58±0.21 %ID g^−1. In data set [4] (setting [6]), the “Blockade, Pancreas” value worked out at 0.75±0.19 %ID g^−1; the “Blockade, Spleen” value was 1.03±0.40 %ID g^−1; the “Blockade, Stomach” value is recorded as 1.40±0.30 %ID g^−1; the “Blockade, Tumor” value was determined as 1.88±0.30 %ID g^−1. For the same compound, in data set [4] (1 h p.i. (n=8), OH1 mice), the “Biodistribution, Adrenal glands” value amounted to 0.83±0.55 %ID g^−1; the “Biodistribution, Blood” value is on record as 1.08±0.27 %ID g^−1; the “Biodistribution, Heart” value was 0.60±0.16 %ID g^−1; the “Biodistribution, Intestine” value is 0.45±0.11 %ID g^−1. For the same compound, in data set [4] (1 h p.i. (n=8), OH1 mice), the “Biodistribution, Kidney” value was determined as 3.06±0.63 %ID g^−1; the “Biodistribution, Liver” value stood at 1.85±0.24 %ID g^−1; the “Biodistribution, Lung” value was 1.41±0.26 %ID g^−1; the “Biodistribution, Muscle” value came to 0.38±0.09 %ID g^−1. Besides, in data set [4] (1 h p.i. (n=8), OH1 mice), the “Biodistribution, Pancreas” value was determined as 0.30±0.07 %ID g^−1; the “Biodistribution, Spleen” value was found to be 0.69±0.09 %ID g^−1; the “Biodistribution, Stomach” value came out at 0.72±0.26 %ID g^−1; the “Biodistribution, Tumor” value is recorded as 6.16±1.16 %ID g^−1. In data set [4] (1 h post-injection), the “tumor to organ ratios” value is “High tumor to organ ratios”. Further, in data set [4] (2 h p.i. (n=3), OH1 mice), the “Biodistribution, Adrenal glands” value was 0.50±0.15 %ID g^−1; the “Biodistribution, Blood” value was 0.58±0.14 %ID g^−1; the “Biodistribution, Heart” value was 0.29±0.10 %ID g^−1; the “Biodistribution, Intestine” value was determined as 0.36±0.04 %ID g^−1. In data set [4] (2 h p.i. (n=3), OH1 mice), the “Biodistribution, Kidney” value was found to be 2.07±0.46 %ID g^−1; the “Biodistribution, Liver” value is reported as 1.48±0.31 %ID g^−1; the “Biodistribution, Lung” value is listed as 2.85±2.69 %ID g^−1; the “Biodistribution, Muscle” value is 0.28±0.17 %ID g^−1. Besides, in data set [4] (2 h p.i. (n=3), OH1 mice), the “Biodistribution, Pancreas” value is listed as 0.21±0.02 %ID g^−1; the “Biodistribution, Spleen” value was 0.65±0.25 %ID g^−1; the “Biodistribution, Stomach” value is reported as 0.46±0.12 %ID g^−1; the “Biodistribution, Tumor” value was determined as 4.63±1.54 %ID g^−1. In data set [5] (co-injection of 50 μg AMD3100 per mouse (data not shown)), the “tumor uptake on co-injection of competitor” value is on record as “significantly reduced”. Also, the “tumor uptake on co-injection of competitor” value in data set [5] (co-injection of 50 μg cyclo-(-D-Tyr 1-Arg 2-Arg 3-Nal 4-Gly 5) per mouse) is given as “significantly reduced”. In data set [5] (nude mice bearing OH-1 human small-cell lung cancer xenografts), the “accumulation in CXCR4-expressing tumors” value is listed as “accumulated in high levels”.
